Results: ChEMBL document CHEMBL1127834, “Naphthalenic lignan lactones as selective, nonredox 5-lipoxygenase inhibitors. Synthesis and biological activity of (methoxyalkyl)thiazole and methoxytetrahydropyran hybrids” (J Med Chem, 1994)

Legend:
[1] = Cmax value of compound was determined after 1 hr; format: ADME, organism-based; details: in vivo
Summary of the method: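 Male Sprague-Dawley rats (2), starved overnight, dosed orally at 50 mg/kg as a solution in 0.5% methocel. Jugular vein blood sampled at 0, 0.5, 1, 2, 4, 6 and 8 h. Plasma proteins precipitated with an equal volume of acetonitrile. Supernatant analysed by reversed-phase HPLC for the lactone.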

Homo sapiens [2] = species: Homo sapiens; assay: In vitro inhibition of LTB4 formation in human peripheral blood polymorphonuclear leukocytes (HPMN); format: functional
Homo sapiens [3] = species: Homo sapiens; assay: In vitro inhibition of LTB4 formation in human whole blood(HWB); format: functional
[4] = biological target: T1, Polyunsaturated fatty acid 5-lipoxygenase (Homo sapiens, UniProt P09917); assay: In vitro potency against human 5-Lipoxygenase
T1 sequence (P09917 whole entry): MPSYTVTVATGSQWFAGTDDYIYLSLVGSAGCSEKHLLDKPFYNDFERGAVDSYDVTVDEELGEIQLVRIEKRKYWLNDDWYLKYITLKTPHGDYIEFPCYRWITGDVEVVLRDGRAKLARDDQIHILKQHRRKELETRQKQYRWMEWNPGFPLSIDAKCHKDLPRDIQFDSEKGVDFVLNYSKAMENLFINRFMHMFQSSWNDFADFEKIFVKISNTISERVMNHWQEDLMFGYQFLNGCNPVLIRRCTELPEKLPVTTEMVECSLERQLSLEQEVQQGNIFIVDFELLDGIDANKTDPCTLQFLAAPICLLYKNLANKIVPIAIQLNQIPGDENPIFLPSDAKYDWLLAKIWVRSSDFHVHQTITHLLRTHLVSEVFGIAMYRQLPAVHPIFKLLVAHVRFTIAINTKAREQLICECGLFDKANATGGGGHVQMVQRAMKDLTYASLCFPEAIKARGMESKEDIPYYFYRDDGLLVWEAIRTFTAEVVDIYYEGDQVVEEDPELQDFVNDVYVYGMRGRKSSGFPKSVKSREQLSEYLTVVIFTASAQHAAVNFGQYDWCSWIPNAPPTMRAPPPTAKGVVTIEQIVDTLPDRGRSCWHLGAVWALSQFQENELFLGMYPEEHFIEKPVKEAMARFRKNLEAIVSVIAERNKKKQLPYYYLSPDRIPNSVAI
Summary of the method: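 Soluble cell-free fraction of Sf9 cells expressing recombinant human 5-LO (10 μg protein/mL). Conjugated diene formation followed at A234. Inhibitors added from 500-fold DMSO stocks.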

Monkey = assay: Inhibition of antigen-induced bronchoconstriction in allergic squirrel monkeys at 0.3 mg/kg; format: functional; details: in Saimiri
Summary of the method: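 Allergic squirrel monkeys dosed orally at 0.3 mg/kg 4 h before aerosol challenge with Ascaris antigen. Read-outs were the increase in airway resistance (RL) and the decrease in dynamic compliance (Cdyn).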

Rattus norvegicus [5] = species: Rattus norvegicus; assay: Dose-dependent inhibition of LTB4 by the compound after 3h of oral pretreatment in rat pleural; format: functional
Rattus norvegicus [6] = species: Rattus norvegicus; assay: Dose-dependent inhibition of LTB4 by the compound after 2 hr of oral pretreatment in rat pleural; format: functional

| SMILES | Cmax [1] [µM] | IC50 (Homo sapiens [2]) [µM] | IC50 (Homo sapiens [3]) [µM] | IC50 [4] [µM] | inhibition in vivo at 0.3 mg/kg (Monkey) [%] | ED50 (Rattus norvegicus [5]) [mg/kg] | ED50 (Rattus norvegicus [6]) [mg/kg] |
| --- | --- | --- | --- | --- | --- | --- | --- |
| COC1(c2cccc(COc3ccc4c(-c5ccccc5)c5c(cc4c3)C(=O)OC5)c2)CCOCC1 | 4 | 0.0015 | 0.05 |  |  |  |  |
| COC1(c2cccc(COc3ccc4ccccc4c3)c2)CCOCC1 |  | 0.055 | 1.5 | 1 |  |  |  |
| COC1(c2cccc(OCc3ccc4c(-c5ccccc5)c5c(cc4c3)C(=O)OC5)c2)CCOCC1 |  | 0.0009 | 0.05 | 0.02 |  |  |  |
| CCC(OC)(c1cccc(OCc2ccc3c(-c4ccccc4)c4c(cc3c2)C(=O)OC4)c1)c1nccs1 (configuration not stated) |  | 0.0022 | 0.7 | 0.05 |  |  |  |
| CCC(OC)(c1cccc(COc2ccc3ccccc3c2)c1)c1nccs1 (configuration not stated) |  | 0.011 | > 3 |  |  |  |  |
| COC1(c2cccc(COc3ccc4c(-c5ccccc5)c(CO)c(C(=O)[O-])cc4c3)c2)CCOCC1.[Na+] |  |  |  |  | 95 | 0.6 |  |
| CCC(OC)(c1cccc(COc2ccc3c(-c4ccccc4)c4c(cc3c2)C(=O)OC4)c1)c1nccs1 (configuration not stated) |  | 0.0048 | 1.4 | 0.16 |  |  |  |
| COC1(c2cccc(OCc3ccc4ccccc4c3)c2)CCOCC1 |  | 0.0012 | 0.06 | 0.01 |  |  |  |
| CC(C)(C)Sc1c(CC(C)(C)C(=O)O)n(Cc2ccc(Cl)cc2)c2ccc(OCc3ccc4ccccc4n3)cc12 [QUIFLAPON] |  |  |  | 5 |  |  | 0.5 |
| CC(c1cc2ccccc2s1)N(O)C(N)=O (configuration not stated) [ZILEUTON] |  |  | 2 |  |  |  |  |
| CCC(OC)(c1cccc(OCc2ccc3ccccc3c2)c1)c1nccs1 (configuration not stated) [ZM-211965] |  | 0.0044 | 0.7 |  |  |  |  |
